Measurements published in PMC6092622 (The EMBO Journal, 2018).
Where two headings read alike, the source gives them in different places.

Legend:
[1] = tested on: IKK and SOD1/IKK mice; format: in vivo, mouse
How it was run: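 Transgene expression was active in the sustained cohort (DOX withdrawn at P20–25). Mice of all four genotypes got a Porcupine inhibitor by daily oral gavage at 10 mg/kg for 12 days, from P25 (sacrificed at P38) or from P90 (to P102). It was suspended in PBS + 5% Tween-80 + 5% PEG-400; vehicle controls were included. Spinal cord sections were immunostained; Ki-67 and CD45 required citrate antigen retrieval. Cell densities are per area unit.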

[2] = target: T1, human CB2 (Homo sapiens, UniProt P34972); format: binding; details: CB2 versus CB1, as stated in text
How it was run: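 Competition binding used [3H]-CP55940 radioligand on membranes from cells expressing human CB2 or human CB1, so that selectivity could be compared. Each compound was tested at 10 concentrations in triplicate. Ki values were calculated from a single experiment.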

[3] = target: T1, human CB2; test: cAMP assay in CHO cells stably expressing human CB2; format: cell-based; details: in words
How it was run: (§1)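 cAMP assays were run in CHO cells stably expressing human CB2 or mouse CB2. Efficacy is expressed as % of the response to 1 μM CP55940.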

[4] = target: mouse CB2 (Mus musculus, UniProt P47936); test: cAMP assay in CHO cells stably expressing mouse CB2; format: cell-based; details: in words
How it was run: as §1

[5] = tested on: SOD1 (G93A) mice; test: CB2 ligands given i.p. to SOD1; format: in vivo, mouse; details: for %IBA1+ area (microglial expansion): P25 to P35, SOD1-veh 9.7 ± 0.4%; for fraction of LC3A bright MN: P25 to P35, vehicle 23.4 ± 7.7; for misfolded SOD1: high-burden MN fraction: P25 to P35, vehicle 25.4 ± 5.5%
How it was run: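 Male SOD1(G93A) mice got daily i.p. CB2 agonists (10 mg/kg) or inverse agonist (30 mg/kg) as a microsuspension in 1% Tween-80/0.9% NaCl with 0.2% parabens, or vehicle. Spinal cords were perfusion-fixed and cut into 40 μm free-floating sections. CD4 was stained after citrate-heat antigen retrieval. IBA1 was scored as the thresholded area fraction of ventral-horn ROIs. High-burden MN cutoff: 75th percentile of vehicle-treated SOD1. Used 8–10 sections/mouse, ≥4 mice/group.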

[6] = tested on: WT mice; test: CB2 agonists given to WT mice, IBA1 immunostaining; format: in vivo, mouse; details: IBA1 staining
[7] = 10 mg/kg once daily i.p., P25 to P35
[8] = 30 mg/kg once daily i.p., P25 to P35

Chain of mouse CB2 (P47936 whole entry): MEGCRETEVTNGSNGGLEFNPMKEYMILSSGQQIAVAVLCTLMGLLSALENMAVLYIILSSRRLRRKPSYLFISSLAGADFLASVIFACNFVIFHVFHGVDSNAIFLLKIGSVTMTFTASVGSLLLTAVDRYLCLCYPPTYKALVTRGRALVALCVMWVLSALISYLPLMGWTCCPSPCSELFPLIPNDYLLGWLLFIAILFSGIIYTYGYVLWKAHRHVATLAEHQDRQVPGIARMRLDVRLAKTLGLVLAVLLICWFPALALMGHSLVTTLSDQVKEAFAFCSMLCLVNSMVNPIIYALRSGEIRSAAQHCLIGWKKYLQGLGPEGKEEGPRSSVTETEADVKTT
T1 sequence (P34972 whole entry): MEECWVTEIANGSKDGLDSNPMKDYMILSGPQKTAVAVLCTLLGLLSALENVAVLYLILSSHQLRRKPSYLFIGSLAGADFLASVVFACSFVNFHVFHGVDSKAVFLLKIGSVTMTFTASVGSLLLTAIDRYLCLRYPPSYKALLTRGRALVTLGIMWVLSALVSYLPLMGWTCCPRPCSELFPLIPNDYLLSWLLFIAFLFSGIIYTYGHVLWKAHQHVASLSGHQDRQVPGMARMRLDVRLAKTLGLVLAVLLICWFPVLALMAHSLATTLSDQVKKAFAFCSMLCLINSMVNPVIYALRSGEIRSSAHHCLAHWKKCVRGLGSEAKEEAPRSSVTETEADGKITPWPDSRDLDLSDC

| Structure (SMILES) | binding selectivity against CB1 [2] | functional activity in cAMP assay, human CB2 [3] | functional activity in cAMP assay, mouse CB2 [4] | infiltration of CD4+ lymphocytes in spinal cord [5, 7] | %IBA1+ area (microglial expansion) ([5]; 10 mg/kg once daily i.p.) | fraction of LC3A bright MN ([5]; 10 mg/kg once daily i.p.) | misfolded SOD1: high-burden MN fraction ([5]; 10 mg/kg once daily i.p.) | effect on microglial size in WT animals [6] | further results |
| --- | --- | --- | --- | --- | --- | --- | --- | --- | --- |
| Cc1cc(-c2ccc(CC(=O)Nc3ccc(-c4cccnc4)cc3)cc2)ccn1 [Compound C59] |  |  |  |  |  |  |  |  | WNT5a immunoreactivity ([1]; 10 mg/kg daily oral gavage for 12 days from P25, sacrifice at P38): < 10 % of vehicle‐treated (Veh) SOD1/IKK; decrease in misfolded SOD1 and LC3A levels in SOD1/IKK versus SOD1 littermates ([1]; 10 mg/kg daily oral, P25-P38): completely reverted; number of CD45+ cells ([1]; IKK and SOD1/IKK mice, late phase P90 to P102): significantly decreased; number of CD11b+KI-67+ cells ([1]; IKK mice, 10 mg/kg daily oral, P25-P38, IKK-Veh 11.0 ± 3.0): 5.4 ± 0.2 cells per 10^4 μm^2; overall IBA1+ area ([1]; IKK mice, 10 mg/kg daily oral, P25-P38, IKK-Veh 52.1 ± 6.5): 30.5 ± 4.6%; microglial density (number of IBA1+ cells) ([1]; IKK mice, 10 mg/kg daily oral, P25-P38, vehicle 30.4 ± 1.8): 18.2 ± 1.7 cells/10^4 μm^2; number of IBA1+ cells at P102 ([1]; IKK mice, late phase P90 to P102, IKK-Veh 16.5 ± 0.7): 7.8 ± 0.3; number of CD11b+KI-67+ cells ([1]; SOD1/IKK mice, 10 mg/kg daily oral, P25-P38, SOD1/IKK-Veh 18.0 ± 2.0): 5.0 ± 1.3 cells per 10^4 μm^2; overall IBA1+ area ([1]; SOD1/IKK mice, 10 mg/kg daily oral, P25-P38, SOD1/IKK-Veh 53.6 ± 3.9): 39.2 ± 4.9%; microglial density (number of IBA1+ cells) ([1]; SOD1/IKK mice, 10 mg/kg daily oral, P25-P38, vehicle 36.2 ± 6.1): 20.2 ± 4.0 cells/10^4 μm^2; number of IBA1+ cells at P102 ([1]; SOD1/IKK mice, late phase P90 to P102, SOD1/IKK-Veh 15.8 ± 0.2): 9.41 ± 0.35; number of CD45+ cells ([1]; early administration, 10 mg/kg daily oral, P25-P38): strongly decreased |
| Cc1nc([C@@](C)(CC2CC2)NC(=O)c2cc(OCC(F)(F)F)c(C3CC3)cn2)no1 [RO6871085, 5-Cyclopropyl-N-[(1R)-2-cyclopropyl-1-methyl-1-(5-methyl-1,2,4-oxadiazol-3-yl)ethyl]-4-(2,2,2-trifluoroethoxy)pyridine-2-carboxamide] | 44 fold | full agonists | full agonists | increased the number of CD4^+ cells | 5.2 ± 0.3% | 45.4 ± 5.6% | 69.1 ± 9.5% |  |  |
| CNC(=O)[C@@H](NC(=O)c1cc(OCC2(C)COC2)c(C2CC2)cn1)C(C)(C)C [RO6851228, 5-Cyclopropyl-N-[(1S)-2,2-dimethyl-1-(methylcarbamoyl)propyl]-4-[(3-methyloxetan-3-yl)methoxy]pyridine-2-carboxamide] |  | inverse agonist activity |  |  |  |  |  |  | infiltration of CD4+ lymphocytes in spinal cord [5, 8]: did not affect lymphocyte infiltration; microglial morphology [5, 8]: expansion of the size and of the complexity of microglial processes; fraction of LC3A bright MN ([5]; 30 mg/kg once daily i.p.): 11.4 ± 13.9%; misfolded SOD1: high-burden MN fraction ([5]; 30 mg/kg once daily i.p.): 10.2 ± 5.1% |
| NC(=O)[C@@H]1CC(F)(F)CN1C(=O)c1ccc(N2CC(F)(F)C2)c(OCC2CC2)n1 [RO6895896, (2S)-1-[6-(Cyclopropylmethoxy)-5-(3,3-difluoroazetidin-1-yl)pyridine-2-carbonyl]-4,4-difluoro-pyrrolidine-2-carboxamide] |  | full agonists | full agonists | did not affect lymphocyte infiltration | 6.0 ± 0.2% | 73.4 ± 12.4% | 72.4 ± 11.3% | did not affect microglial size |  |
| Cc1nonc1Cn1nnc2c(N3CC[C@H](O)C3)nc(C(C)(C)C)nc21 [RO6866945, (3S)-1-[5-tert-Butyl-3-[(4-methyl-1,2,5-oxadiazol-3-yl)methyl]triazolo[4,5-d]pyrimidin-7-yl]pyrrolidin-3-ol] | 939 fold | full agonists | full agonists | did not affect lymphocyte infiltration | 4.9 ± 0.2% | 70.8 ± 11.2% | 42.3 ± 8.7% | did not affect microglial size |  |
